# Laboratory results as given in ChEMBL document CHEMBL1914448, “Proteolytically stable cancer targeting peptides with high affinity for breast cancer cells” (J Med Chem, 2011).
# Activity calls are given as the source filed them. Peptide text beside a SMILES is read from it.
# Columns and labels:
# HUVEC [1] = assay: Drug uptake in human HUVEC cells assessed as increase in fluorescently labeled cells after 30 mins by FACS analysis relative to untreated control; format: ADME, cell-based; conditions: 0.5 h
# Method in brief: (§1)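 Cells grown to 80% confluence, trypsinized, seeded at 10^6 per well for 24 h at 37 °C, then exposed to FITC-labeled peptides at 10−5 mol/L in serum-free medium for 30 min at 37 °C. Washed three times with PBS, trypsinized to strip surface-bound peptide, analyzed by flow cytometry. Untreated-cell autofluorescence set the cutoff for labeled cells. Repeated 2−3 times.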
# Liver [2] = assay: Proteolytic stability in CD1 mouse liver homogenate up to 48 hrs by RP-HPLC analysis; format: ADME, tissue-based; conditions: tissue homogenate
# Method in brief: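 Homogenate prepared from male CD-1 mouse liver in ice-cold HEPES pH 7.4, centrifuged, and its protein set by BCA. Peptide stock (1 mM in 5% ACN/water) diluted into homogenate plus RPMI pH 7.4 (2.94 mg protein total), shaken at 37 °C up to 48 h. Timed aliquots analyzed by RP-HPLC.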
# MDA-MB-435 [3] = assay: Drug uptake in human MDA-MB-435 cells assessed as increase in fluorescently labeled cells at 10 '-5 mol/L after 30 mins by FACS analysis relative to WNleEAAYQRFL peptide; format: ADME, cell-based; conditions: mda-mb-435, 0.5 h, 10 µM; method in brief: as §1
# MCF7 [4] = assay: Drug uptake in human MCF7 cells assessed as increase in fluorescently labeled cells at 10 '-5 mol/L after 30 mins by FACS analysis relative to WNleEAAYQRFL peptide; format: ADME, cell-based; conditions: mcf7, 0.5 h, 10 µM; method in brief: as §1
# MDA-MB-231 [5] = assay: Drug uptake in human MDA-MB-231 cells assessed as increase in fluorescently labeled cells at 10 '-5 mol/L after 30 mins by FACS analysis relative to WNleEAAYQRFL peptide; format: ADME, cell-based; conditions: mda-mb-231, 0.5 h, 10 µM; method in brief: as §1
# Serum [6] = assay: Proteolytic stability in human serum assessed as compound degradation from 0.5 to 24 hrs by RP-HPLC analysis; format: ADME, cell-free
# Method in brief: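 25% human serum in RPMI, equilibrated at 37 °C, with peptide added from a 1 mM aqueous stock. Aliquots taken at 0, 0.5, 1, 5 and 24 h, proteins precipitated with methanol at 4 °C and spun down. Supernatant run on C18 RP-HPLC with a 12−100% IPA/water gradient, detection at 214 nm. Peaks quantified by area; identity checked by MALDI-TOF.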
# MCF-10A = assay: Drug uptake by human MCF10A cells assessed as increase in fluorescently labeled cells after 30 mins by FACS analysis relative to untreated control; format: ADME, cell-based; conditions: 0.5 h; method in brief: as §1
# [7] = Cytotoxicity against human MDA-MB-435 cells assessed as cell viability up to 100 uM by MTT assay; format: cell-based; conditions: read-out: Activity
# Method in brief: (§2)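 MDA-MB-435 cells seeded at 1 × 10^4 cells/well in serum-free RPMI with antibiotics, 37 °C, 5% CO2; after 24 h, peptides (1−100 μM, made up in sterile water) added for 48 h; doxorubicin positive control, untreated negative control. MTT (5 mg/mL medium) 3.5 h, formazan dissolved in DMSO, A570 with 650 nm reference. Viability = absorbance treated/untreated; triplicate, mean.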
# MDA-MB-435 [8] = assay: Drug uptake in human MDA-MB-435 cells assessed as increase in fluorescently labeled cells at 10 '-5 mol/L after 30 mins by FACS analysis relative to untreated control; format: ADME, cell-based; conditions: mda-mb-435, 0.5 h, 10 µM
# Method in brief: (§3)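 Cells grown to 80% confluence, trypsinized, seeded at 10^6 per well and cultured 24 h. They were then exposed to FITC-peptide at 10−5 mol/L in serum-free medium for 30 min at 37 °C, washed, and trypsinized to strip surface-bound peptide. Read by flow cytometry as percent cells above the autofluorescence cutoff of untreated cells. Repeated 2−3 times.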
# MDA-MB-231 [9] = assay: Drug uptake in human MDA-MB-231 cells assessed as increase in fluorescently labeled cells at 10 '-5 mol/L after 30 mins by FACS analysis relative to untreated control; format: ADME, cell-based; conditions: mda-mb-231, 0.5 h, 10 µM; method in brief: as §3
# MCF7 [10] = assay: Drug uptake in human MCF7 cells assessed as increase in fluorescently labeled cells at 10 '-5 mol/L after 30 mins by FACS analysis relative to untreated control; format: ADME, cell-based; conditions: mcf7, 0.5 h, 10 µM; method in brief: as §3
# MDA-MB-435 [11] = assay: Binding affinity to human MDA-MB-435 cells by CyQuant GR fluorescent dye-based assay; format: functional, cell-based
# Serum [12] = assay: Proteolytic stability in human serum assessed as compound degradation after 30 mins by RP-HPLC analysis; format: ADME, cell-free; conditions: 0.5 h
# Method in brief: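 Final mix of 25% human serum in RPMI, equilibrated at 37 °C for 15 min. Peptide added from a 1 mM water stock (100 μL into 1 mL total). Aliquots taken at 0, 0.5, 1, 5 and 24 h and quenched in methanol; serum proteins pelleted. Supernatant analysed by RP-HPLC (12–100% IPA/water, 214 nm); peaks integrated, with fragments identified by MALDI-TOF.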
# Liver [13] = assay: Proteolytic stability in CD1 mouse liver homogenate after 15 mins by RP-HPLC analysis; format: ADME, tissue-based; conditions: tissue homogenate, 0.25 h
# Method in brief: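 Liver homogenate from male CD-1 mice, made in ice-cold HEPES pH 7.4 and centrifuged; supernatant adjusted to 14.7 mg/mL protein. Peptide added from a 1 mM stock in 5% ACN/water (100 μL) to 200 μL homogenate plus 700 μL RPMI, pH 7.4 (2.94 mg protein). Incubated at 37 °C with shaking, sampled at intervals, and analysed by RP-HPLC.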
# MDA-MB-435 [14] = assay: Drug uptake in human MDA-MB-435 cells at 10 '-5 mol/L after 30 mins by confocal microscopy; format: ADME, cell-based; conditions: mda-mb-435, 0.5 h, 10 µM
# Method in brief: (§4)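 MDA-MB-435 or HUVEC cells (50,000) grown on coverslips for 24 h at 37 °C, then exposed to FITC-labelled peptide at 10−5 mol/L in serum-free medium for 30 min at 37 °C. Cells washed, fixed on ice in 2% formaldehyde for 20 min, nuclei stained with DAPI. Imaged by fluorescence microscopy (20×); the same samples were taken to confocal optical sectioning (40× oil) to confirm internalization.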
# HUVEC [15] = assay: Drug uptake in human HUVEC cells at 10 '-5 mol/L after 30 mins by confocal microscopy; format: ADME, cell-based; conditions: 0.5 h, 10 µM; method in brief: as §4
# MDA-MB-435 [16] = assay: Binding affinity to human MDA-MB-435 cells assessed as decrease in fluorescence after 30 mins by FACS analysis in the presence of unlabelled compound; format: functional, cell-based
# Method in brief: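 Competition assay by flow cytometry in MDA-MB-435 cells. FITC-labelled peptide at 10−5 mol/L was co-incubated with a 50-fold excess of the same unlabelled peptide for 30 min at 37 °C. Cells washed with ice-cold PBS, then FACS as in the uptake assay. Repeated 2−3 times.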
# Homo sapiens = species on record: Homo sapiens; assay: Binding affinity to human MDA-MB-435 cell membrane at 10 '-5 mol/L after 30 mins by fluorescence microscopy; method in brief: as §4
# MDA-MB-435 [17] = assay: Drug uptake in human MDA-MB-435 cells assessed as internalization at 10 '-5 mol/L after 30 mins by fluorescence microscopy; format: ADME, cell-based; conditions: mda-mb-435, 0.5 h, 10 µM
# Method in brief: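 MDA-MB-435 cells (50 000) grown on coverslips for 24 h at 37 °C, then given FITC-labeled peptide at 10−5 mol/L in serum-free medium for 30 min at 37 °C. Washed, fixed on ice with 2% formaldehyde for 20 min, nuclei stained with DAPI. Imaged by fluorescence microscopy at 20×; internalization confirmed by confocal optical sectioning, 40× oil lens, 1.64 μm steps.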
# MDA-MB-435 [18] = assay: Growth inhibition of human MDA-MB-435 cells at 15 uM by MTT assay; format: functional, cell-based; method in brief: as §2
Molecule,Drug uptake (HUVEC [1]) [%],Stability (Liver [2]),fold change (FC) (MDA-MB-435 [3]),fold change (FC) (MCF7 [4]),fold change (FC) (MDA-MB-231 [5]),Stability (Serum [6]),Drug uptake (MCF-10A) [%],Drug uptake (MDA-MB-435 [17]),viability [7] [%],Drug uptake (MDA-MB-435 [8]) [%],Drug uptake (MDA-MB-231 [9]) [%],Drug uptake (MCF7 [10]) [%],Kd (MDA-MB-435 [11]) [µM],Stability (Serum [12]),Stability (Liver [13]),Drug uptake (MDA-MB-435 [14]),Drug uptake (HUVEC [15]),Activity (MDA-MB-435 [16]),Activity (Homo sapiens),growth inhibition (GI) (MDA-MB-435 [18])
H-WEEAAYQRFL-OH,–,–,–,–,–,–,–,–,–,14,33,60,–,–,–,–,–,–,–,–
CCCC[C@H](NC(=O)[C@@H](N)Cc1c[nH]c2ccccc12)C(=O)N[C@@H](CCC(=O)O)C(=O)N[C@@H](C)C(=O)N[C@@H](C)C(=O)N[C@@H](Cc1ccc(O)cc1)C(=O)N[C@@H](CCC(N)=O)C(=O)N[C@@H](CCCNC(=N)N)C(=O)N[C@@H](Cc1ccccc1)C(=O)N[C@@H](CC(C)C)C(=O)O (HELM PEPTIDE1{W.[Nle].E.A.A.Y.Q.R.F.L}$$$$V2.0),–,–,–,–,–,–,–,–,–,10,16,22,42,Unstable,Unstable,–,–,–,–,–
CCCC[C@@H](NC(=O)[C@@H](N)Cc1c[nH]c2ccccc12)C(=O)N[C@@H](CCC(=O)O)C(=O)N[C@@H](C)C(=O)N[C@@H](C)C(=O)N[C@@H](Cc1ccc(O)cc1)C(=O)N[C@@H](CCC(N)=O)C(=O)N[C@H](CCCNC(=N)N)C(=O)N[C@@H](Cc1ccccc1)C(=O)N[C@@H](CC(C)C)C(=O)O (HELM PEPTIDE1{W.[CCCC[C@@H](N[*:1])C(=O)[*:2]].E.A.A.Y.Q.[dR].F.L}$$$$V2.0),12,Stable,3.5,3.5,3.5,Stable,36,–,> 98,35,45,68,–,–,–,Active,Not Active,inactive,Active,–
COc1cccc2c1C(=O)c1c(O)c3c(c(O)c1C2=O)C[C@@](O)(C(=O)CO)C[C@@H]3O[C@H]1C[C@H](N)[C@H](O)[C@H](C)O1,–,–,–,–,–,–,–,–,–,–,–,–,–,–,–,–,–,–,–,Active

# More lines, main results first:
Drug uptake (HUVEC [1]) [%],Stability (Liver [2]),fold change (FC) (MDA-MB-435 [3]),fold change (FC) (MCF7 [4]),fold change (FC) (MDA-MB-231 [5]),Stability (Serum [6]),Drug uptake (MCF-10A) [%],Drug uptake (MDA-MB-435 [17]),Molecule,viability [7] [%],Drug uptake (MDA-MB-435 [8]) [%],Drug uptake (MDA-MB-231 [9]) [%],Drug uptake (MCF7 [10]) [%],Kd (MDA-MB-435 [11]) [µM],Stability (Serum [12]),Stability (Liver [13]),Drug uptake (MDA-MB-435 [14]),Drug uptake (HUVEC [15]),Activity (MDA-MB-435 [16]),Activity (Homo sapiens),growth inhibition (GI) (MDA-MB-435 [18])
35,Stable,3,3,3,Stable,55,–,CCCC[C@H](NC(=O)C[C@H](N)C(=O)NCc1cccc2ccccc12)C(=O)N[C@@H](CCC(=O)O)C(=O)N[C@@H](C)C(=O)N[C@@H](CC(=O)N[C@@H](Cc1ccc(O)cc1)C(=O)N[C@@H](CCC(N)=O)C(=O)N[C@@H](CC(=O)N[C@@H](Cc1ccccc1)C(=O)N[C@@H](CC(C)C)C(=O)O)C(=O)NCCCCN)C(=O)NC,> 98,–,–,–,–,–,–,–,–,–,–,–
30,Stable,3,3,3,Stable,50,Active,CCCC[C@H](NC(=O)C[C@H](N)C(=O)NCc1cccc2ccccc12)C(=O)N[C@@H](CCC(=O)O)C(=O)N[C@@H](CC(=O)N[C@@H](C)C(=O)N[C@@H](Cc1ccc(O)cc1)C(=O)N[C@@H](CCC(N)=O)C(=O)N[C@@H](CC(=O)N[C@@H](Cc1ccccc1)C(=O)N[C@@H](CC(C)C)C(=O)O)C(=O)NCCCCN)C(=O)NC,> 98,–,–,–,–,–,–,Active,Not Active,–,Active,–
